Experimental data from ChEMBL document CHEMBL4411315, “Discovery of Novel Dual Histone Deacetylase and Mammalian Target of Rapamycin Target Inhibitors as a Promising Strategy for Cancer Therapy” (J Med Chem, 2019).
Calls of active or inactive are those of the source. No cut-off for these calls is given here.

Key:
Histone deacetylase 1 = Histone deacetylase 1 (Homo sapiens, UniProt Q13547); assay: Inhibition of recombinant full length HDAC1 (unknown origin) using Ac-peptide-AMC as substrate preincubated for 15 mins followed by substrate addition and measured after 1 hr by fluorescence assay
Sequence of Histone deacetylase 1 (Q13547 whole entry): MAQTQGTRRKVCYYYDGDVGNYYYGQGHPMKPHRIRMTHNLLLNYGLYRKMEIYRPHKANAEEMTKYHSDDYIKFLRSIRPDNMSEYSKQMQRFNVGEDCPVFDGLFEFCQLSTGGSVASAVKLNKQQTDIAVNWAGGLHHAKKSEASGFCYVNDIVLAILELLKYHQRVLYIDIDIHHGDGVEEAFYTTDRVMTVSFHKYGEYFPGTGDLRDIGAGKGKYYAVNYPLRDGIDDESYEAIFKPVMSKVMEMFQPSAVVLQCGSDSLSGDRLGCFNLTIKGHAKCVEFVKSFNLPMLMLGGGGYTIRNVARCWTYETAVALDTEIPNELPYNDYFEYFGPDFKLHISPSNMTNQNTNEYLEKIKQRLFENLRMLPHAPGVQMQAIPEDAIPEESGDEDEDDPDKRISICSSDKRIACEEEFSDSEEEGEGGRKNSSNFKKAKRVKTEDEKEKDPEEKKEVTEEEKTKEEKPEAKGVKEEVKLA

Histone deacetylase 8 = Histone deacetylase 8 (Homo sapiens, UniProt Q9BY41); assay: Inhibition of recombinant full length C-terminal His-tagged human HDAC8 expressed in baculovirus expression system using Ac-peptide-AMC as substrate preincubated for 15 mins followed by substrate addition and measured after 1 hr by fluorescence assay
Sequence of Histone deacetylase 8 (Q9BY41 whole entry): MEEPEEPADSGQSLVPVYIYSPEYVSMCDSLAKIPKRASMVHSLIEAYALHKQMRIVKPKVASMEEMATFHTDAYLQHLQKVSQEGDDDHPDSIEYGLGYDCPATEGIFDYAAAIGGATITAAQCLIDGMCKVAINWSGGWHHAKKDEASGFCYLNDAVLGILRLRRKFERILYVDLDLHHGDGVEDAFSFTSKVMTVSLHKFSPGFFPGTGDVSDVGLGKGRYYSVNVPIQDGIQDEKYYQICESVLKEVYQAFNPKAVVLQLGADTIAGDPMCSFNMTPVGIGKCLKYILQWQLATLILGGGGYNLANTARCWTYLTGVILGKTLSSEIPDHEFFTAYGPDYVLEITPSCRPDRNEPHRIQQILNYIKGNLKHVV

[1] = molecular target: T1, Serine/threonine-protein kinase mTOR (Homo sapiens, UniProt P42345); assay: Inhibition of recombinant N-terminal FLAG-tagged human mTOR (1362 to end residues) using ULight-4E-BP1 (Thr37/46) peptide as substrate after 1 hr by fluorescence assay
Method in brief: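 mTOR enzyme, ATP, compound and ULight-4E-BP1 (Thr37/46) peptide in kinase buffer were incubated 1 h at room temperature. EDTA quench plus Eu-anti-phospho-4E-BP1 antibody was added and equilibrated 1 h. TR-FRET was read at excitation 320 or 340 nm and emission 665 nm. Curves were fitted, and values are means of at least two experiments.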

MV4-11 [2] = assay: Antiproliferative activity against human MV4-11 cells after 72 hrs by MTT assay; assay type: functional, cell-based; conditions: MV4-11, 72 h
[3] = molecular target: PI3-kinase p110-alpha/p85-alpha (Homo sapiens) (UniProt P27986+P42336); assay: Inhibition of recombinant human full length N-terminal His-tagged/untagged p110alpha/p85alpha expressed in baculovirus expression system at 100 nM using PIP2 as substrate after 1 hr by Kinase-Glo reagent-based assay relative to control
Method in brief: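 PI3Kα (p110α/p85α) incubated with PIP2 substrate and ATP in kinase buffer for 1 h at room temperature. Kinase-Glo reagent was then added for 15 min before luminescence read-out. Inhibition rate at 100 or 1000 nM is the mean of at least two experiments.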

MV4-11 [4] = assay: Cell cycle arrest in human MV4-11 cells assessed as accumulation at S phase at 2.5 nM after 24 hrs by propidium iodide/RNase staining-based FACS analysis (reference value: 36.42%); assay type: functional
MV4-11 [5] = assay: Cell cycle arrest in human MV4-11 cells assessed as accumulation at S phase at 10 nM after 24 hrs by propidium iodide/RNase staining-based FACS analysis (reference value: 36.42%); assay type: functional
MM1.S [6] = assay: Cell cycle arrest in human MM1S cells assessed as accumulation at G0/G1 phase at 1.25 nM after 24 hrs by propidium iodide/RNase staining-based FACS analysis (reference value: 49.22%); assay type: functional
MV4-11 [7] = assay: Induction of apoptosis in human MV4-11 cells assessed as necrotic cells at 10 nM after 48 hrs by Annexin V-FITC/propidium iodide staining-based flow cytometric analysis (reference value: 0.17%); assay type: functional
MV4-11 [8] = assay: Induction of apoptosis in human MV4-11 cells assessed as viable cells at 10 nM after 48 hrs by Annexin V-FITC/propidium iodide staining-based flow cytometric analysis (reference value: 84.1%); assay type: functional; conditions: MV4-11, 48 h, read-out: Activity
MV4-11 [9] = assay: Induction of apoptosis in human MV4-11 cells assessed as necrotic cells at 40 nM after 48 hrs by Annexin V-FITC/propidium iodide staining-based flow cytometric analysis (reference value: 0.17%); assay type: functional
MV4-11 [10] = assay: Induction of apoptosis in human MV4-11 cells assessed as necrotic cells at 80 nM after 48 hrs by Annexin V-FITC/propidium iodide staining-based flow cytometric analysis (reference value: 0.17%); assay type: functional
MV4-11 [11] = assay: Induction of apoptosis in human MV4-11 cells assessed as viable cells at 160 nM after 48 hrs by Annexin V-FITC/propidium iodide staining-based flow cytometric analysis (reference value: 84.1%); assay type: functional; conditions: MV4-11, 48 h, read-out: Activity
MV4-11 [12] = assay: Induction of apoptosis in human MV4-11 cells assessed as late apoptotic cells at 320 nM after 48 hrs by Annexin V-FITC/propidium iodide staining-based flow cytometric analysis (reference value: 5.03%); assay type: functional
MM1.S [13] = assay: Induction of apoptosis in human MM1S cells assessed as late apoptotic cells at 20 nM after 48 hrs by Annexin V-FITC/propidium iodide staining-based flow cytometric analysis (reference value: 0.42%); assay type: functional
MM1.S [14] = assay: Induction of apoptosis in human MM1S cells assessed as early apoptotic cells at 80 nM after 48 hrs by Annexin V-FITC/propidium iodide staining-based flow cytometric analysis (reference value: 0.38%); assay type: functional
MM1.S [15] = assay: Induction of apoptosis in human MM1S cells assessed as necrotic cells at 80 nM after 48 hrs by Annexin V-FITC/propidium iodide staining-based flow cytometric analysis (reference value: 0.32%); assay type: functional
[16] = molecular target: T1, Serine/threonine-protein kinase mTOR; assay: Inhibition of mTOR in human MV4-11 cells assessed as decrease in p70S6K phosphorylation at Thr 389 residues at 0.01 to 10 uM after 24 hrs by Western blot analysis; assay type: cell-based
Method in brief: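 Treatment of MV4-11 cells lasted 24 h at 0.01, 0.1, 1 and 10 μM. Lysis in RIPA buffer and BCA quantitation, then 30 μg protein by SDS-PAGE, PVDF transfer, 5% milk block, primary antibody overnight at 4 °C, HRP secondary 1 h and ECL detection. p-p70S6K (T389), p-4EBP1 (S65), p-Akt (S473) and p-ERK were probed.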

[17] = molecular target: Protein deacetylase HDAC6 (Homo sapiens) (UniProt Q9UBN7); assay: Inhibition of HDAC6 in human MV4-11 cells assessed as increase in alpha-tubulin acetylation after 6 hrs by Western blot analysis; assay type: cell-based
Sequence of Protein deacetylase HDAC6 (Homo sapiens) (Q9UBN7 whole entry): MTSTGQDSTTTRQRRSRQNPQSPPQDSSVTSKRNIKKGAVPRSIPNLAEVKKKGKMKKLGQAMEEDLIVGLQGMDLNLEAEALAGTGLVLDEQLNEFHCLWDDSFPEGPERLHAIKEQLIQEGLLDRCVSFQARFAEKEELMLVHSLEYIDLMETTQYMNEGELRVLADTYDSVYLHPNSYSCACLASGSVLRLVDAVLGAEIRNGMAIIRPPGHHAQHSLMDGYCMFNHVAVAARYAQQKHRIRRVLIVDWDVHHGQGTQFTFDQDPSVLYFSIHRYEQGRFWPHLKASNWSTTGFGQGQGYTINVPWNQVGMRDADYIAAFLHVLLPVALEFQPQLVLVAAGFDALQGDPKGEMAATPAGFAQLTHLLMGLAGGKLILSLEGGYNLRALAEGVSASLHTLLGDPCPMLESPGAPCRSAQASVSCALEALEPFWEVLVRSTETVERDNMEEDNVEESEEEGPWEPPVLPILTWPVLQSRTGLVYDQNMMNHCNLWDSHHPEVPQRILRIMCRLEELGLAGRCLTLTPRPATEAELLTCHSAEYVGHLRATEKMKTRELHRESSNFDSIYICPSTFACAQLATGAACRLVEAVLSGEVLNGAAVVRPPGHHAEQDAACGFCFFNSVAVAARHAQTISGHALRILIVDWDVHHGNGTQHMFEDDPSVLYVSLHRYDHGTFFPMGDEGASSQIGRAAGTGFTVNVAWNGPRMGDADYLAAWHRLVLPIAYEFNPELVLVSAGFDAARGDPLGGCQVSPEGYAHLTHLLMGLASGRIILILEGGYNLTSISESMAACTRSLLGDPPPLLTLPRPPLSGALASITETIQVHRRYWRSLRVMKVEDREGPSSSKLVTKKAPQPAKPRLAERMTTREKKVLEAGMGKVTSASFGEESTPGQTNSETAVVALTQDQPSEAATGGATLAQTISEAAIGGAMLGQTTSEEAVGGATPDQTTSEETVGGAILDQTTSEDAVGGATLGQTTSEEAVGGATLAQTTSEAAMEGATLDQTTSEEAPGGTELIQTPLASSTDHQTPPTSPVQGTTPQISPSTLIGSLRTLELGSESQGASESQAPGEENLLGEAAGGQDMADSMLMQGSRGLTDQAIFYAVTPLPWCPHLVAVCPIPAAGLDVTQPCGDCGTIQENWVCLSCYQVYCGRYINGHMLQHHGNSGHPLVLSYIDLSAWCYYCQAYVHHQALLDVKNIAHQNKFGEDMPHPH
Method in brief: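 MV4-11 cells treated 6 h at 0.01, 0.1 or 1 μM. Whole-cell protein extracted in RIPA buffer and quantified by BCA. 30 μg protein run on SDS-PAGE and transferred to PVDF. Blocked 1 h in 5% milk, primary antibody overnight at 4 °C, HRP secondary 1 h, ECL detection. Acetyl-histone H3 and acetyl-α-tubulin probed, with GAPDH as loading control.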

MV4-11 [18] = assay: Antitumor activity against human MV4-11 cells xenografted in NOD/SCID mouse assessed as tumor growth inhibition at 10 mg/kg, iv administered every 2 days for 6 days and measured every 2 days post last dose by caliper method relative to control; assay type: functional; conditions: MV4-11, iv, read-out: TGI
Method in brief: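 Female NOD/SCID mice aged 5-6 weeks received 10^7 MV4-11 cells in 100 μL serum-free IMDM s.c. into the right flank. At 100-200 mm3 the mice were randomized, 6 per group. Dosing was i.v. at 10 mg/kg every 2 days, in saline with 2.5% DMSO and 10% cyclodextrin at pH 9. Tumours were measured by caliper every 2 days, with volume = length × width² × 0.5, and were weighed at sacrifice.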

[19] = Toxicity against NOD/SCID mouse xenografted with human MV4-11 cells assessed as mouse survival at 10 mg/kg, iv administered every 2 days for 6 days; assay type: organism-based; conditions: in vivo
Method in brief: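 MV4-11 cells (10^7 in 100 μL serum-free IMDM) were injected s.c. into the right flank of female NOD/SCID mice aged 5-6 weeks. Groups of 6 were randomised at 100-200 mm3. Dosing was i.v. every 2 days in physiological saline containing 2.5% DMSO and 10% cyclodextrin, pH 9. Tumours were measured by caliper every 2 days. Survivors were counted.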

Q: What does the source list for `C[C@@H]1CN(C(=O)Nc2ccc(-c3nc(N4CCOCC4)c4cnn(CCCCCCC(=O)NO)c4n3)cc2)CCO1`?
A: IC50 (Histone deacetylase 1): 0.19 nM; IC50 (Histone deacetylase 8): 1.28 nM; IC50 [1]: 1.2 nM; IC50 (MV4-11 [2]): 4.05 nM; inhibition [3]: 28.3%; Activity (MV4-11 [4]): 33.77%; Activity (MV4-11 [5]): 23.42%; Activity (MM1.S [6]): 53.85%; Activity (MV4-11 [7]): 0.14%; viability at 0.01 µM (MV4-11 [8]): 75.2%; Activity (MV4-11 [9]): 2.05%; Activity (MV4-11 [10]): 1.86%; viability at 0.16 µM (MV4-11 [11]): 2.29%; Activity (MV4-11 [12]): 68.3%; Activity (MM1.S [13]): 4.78%; Activity (MM1.S [14]): 7.95%; Activity (MM1.S [15]): 1.78%; inhibition [16]: Active; inhibition [17]: Dose-dependent effect; inhibition in vivo at 10 mg/kg (MV4-11 [18]): 53.1%; Activity [19]: Non-Toxic
